Data published in ChEMBL document CHEMBL3877247, “Identification of an indol-based derivative as potent and selective varicella zoster virus (VZV) inhibitor” (Eur J Med Chem, 2016).
pEC50: −log10 of the molar value.

How the values were obtained:
Human alphaherpesvirus 3 [1] = test: Antiviral activity against thymidine kinase deficient Varicella-Zoster virus 07-1 infected in HEL cells assessed as inhibition of virus plaque formation; format: functional, cell-based; conditions: Human alphaherpesvirus 3, 07-1, HEL
Outline: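 Confluent HEL fibroblast monolayers were infected with 20 PFU of TK⁻ VZV strain 07-1 and incubated with varying compound concentrations. Plaques were recorded once plaque formation reached completion in untreated infected controls.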

Human alphaherpesvirus 3 [2] = test: Antiviral activity against thymidine Kinase expressing Varicella-Zoster virus OKA infected in HEL cells assessed as inhibition of virus plaque formation; format: functional, cell-based; conditions: Human alphaherpesvirus 3, OKA
Outline: (§1)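 Confluent HEL cell monolayers were infected with 20 PFU of VZV and incubated with varying compound concentrations. Plaques were scored once plaque formation was complete in untreated infected controls.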

[3] = Cytotoxicity against HEL cells assessed as growth inhibition after 3 days by coulter counter method; format: toxicity, cell-based; conditions: human; for CC50: hel, 72 h; for CC50 at 72 h: HEL cells
Outline: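 HEL cells were seeded at 5×10^3 cells/well and allowed to grow for 24 h. Medium with varying compound concentrations was then added, and cells were incubated for 3 days at 37 °C before counting with a Coulter counter.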

Human betaherpesvirus 5 [4] = test: Antiviral activity against Human cytomegalovirus AD169 infected in HEL cells assessed as inhibition of virus plaque formation; format: functional, cell-based; conditions: Human betaherpesvirus 5, AD169, HEL
[5] = Cytotoxicity against HEL cells assessed as alteration of cell morphology after 3 days by microscopic method; format: toxicity, cell-based; conditions: human
Outline: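 HEL cultures were exposed to compound at varying concentrations. Cytotoxicity was recorded as the minimum cytotoxic concentration, the lowest concentration giving a microscopically detectable alteration of cell morphology.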

Human betaherpesvirus 5 [6] = test: Antiviral activity against Human cytomegalovirus Davis infected in HEL cells assessed as inhibition of virus plaque formation; format: functional, cell-based; conditions: Human betaherpesvirus 5, Davis
Human alphaherpesvirus 1 [7] = test: Antiviral activity against Herpes simplex virus 1 KOS infected in HEL cells assessed as inhibition of virus plaque formation; format: functional, cell-based; conditions: Human alphaherpesvirus 1, KOS
Human alphaherpesvirus 1 [8] = test: Antiviral activity against thymidine kinase-deficient acyclovir-resistant Herpes simplex virus 1 KOS infected in HEL cells assessed as inhibition of virus plaque formation; format: functional, cell-based; conditions: Human alphaherpesvirus 1, KOS
Human alphaherpesvirus 2 = test: Antiviral activity against Herpes simplex virus 2 G infected in HEL cells assessed as inhibition of virus plaque formation; format: functional, cell-based; conditions: Human alphaherpesvirus 2, strain G
Human alphaherpesvirus 3 [9] = test: Antiviral activity against thymidine kinase deficient Varicella-Zoster virus YS-R infected in HEL cells assessed as inhibition of virus plaque formation; format: functional, cell-based; conditions: Human alphaherpesvirus 3, YS-R; outline: as §1

Compound: COc1ccc(CNCCc2cn(C)c3ccccc23)cc1
- pEC50 (Human alphaherpesvirus 3 [1]): < 4.70
- pEC50 (Human alphaherpesvirus 3 [2]): < 4.70
- CC50 [3]: 28 µM
- pEC50 (Human betaherpesvirus 5 [4]): < 4.70
- MCC at 72 h [5]: 100 µM
- pEC50 (Human betaherpesvirus 5 [6]): < 4.70
- pEC50 (Human alphaherpesvirus 1 [7]): < 4.70
- pEC50 (Human alphaherpesvirus 1 [8]): < 4.70
- pEC50 (Human alphaherpesvirus 2): < 4.70

Compound: CCCn1cc(CN2CCCCC2)c2cc(CNc3ccc(Cl)cc3)ccc21
- pEC50 (Human alphaherpesvirus 3 [1]): < 5.40
- pEC50 (Human alphaherpesvirus 3 [2]): < 5.40
- CC50 [3]: 15 µM
- MCC at 72 h [5]: 20 µM
- pEC50 (Human betaherpesvirus 5 [6]): < 5.40
- pEC50 (Human alphaherpesvirus 1 [7]): < 4.70
- pEC50 (Human alphaherpesvirus 1 [8]): < 4.70
- pEC50 (Human alphaherpesvirus 2): < 4.70

Compound: Nc1nc2c(ncn2COCCO)c(=O)[nH]1 [ACYCLOVIR]
- CC50 at 72 h [3]: 191 to 224 µM
- MCC at 72 h [5]: 250 to 440 µM

Compound: CC(=O)N(CCc1ccc(-c2ccccc2)cc1)CCc1cn(C)c2ccccc12
- pEC50 (Human alphaherpesvirus 3 [1]): 5.51 to 5.77
- pEC50 (Human alphaherpesvirus 3 [2]): 5.44 to 5.60
- pEC50 (Human alphaherpesvirus 3 [9]): 5.68
- CC50 [3]: 31 to 39 µM
- MCC at 72 h [5]: 20 to 35 µM
- pEC50 (Human betaherpesvirus 5 [6]): < 5.40
- pEC50 (Human alphaherpesvirus 1 [7]): < 4.00
- pEC50 (Human alphaherpesvirus 1 [8]): < 4.00
- pEC50 (Human alphaherpesvirus 2): < 4.00

Compound: CC(=O)N(CCc1cn(C)c2ccccc12)Cc1ccc(Oc2ccccc2)cc1
- pEC50 (Human alphaherpesvirus 3 [1]): < 5.40
- pEC50 (Human alphaherpesvirus 3 [2]): < 5.40
- MCC at 72 h [5]: 20 µM

Compound: CCCn1cc(C(=O)c2ccc(Cl)cc2)c2ccccc21
- pEC50 (Human alphaherpesvirus 3 [1]): < 4.00
- pEC50 (Human alphaherpesvirus 3 [2]): < 4.00
- CC50 [3]: > 100 µM
- MCC at 72 h [5]: > 100 µM
- pEC50 (Human betaherpesvirus 5 [6]): < 4.00
- pEC50 (Human alphaherpesvirus 1 [7]): < 4.00
- pEC50 (Human alphaherpesvirus 1 [8]): < 4.00
- pEC50 (Human alphaherpesvirus 2): < 4.00

Compound: O=c1[nH]c(=O)n([C@H]2C[C@H](O)[C@@H](CO)O2)cc1/C=C/Br [BRIVUDINE]
- pEC50 (Human alphaherpesvirus 3 [1]): 3.84 to 4.48
- pEC50 (Human alphaherpesvirus 3 [2]): 7.46 to 7.72
- CC50 at 72 h [3]: 160 to 300 µM
- MCC at 72 h [5]: 250 to 300 µM
- pEC50 (Human alphaherpesvirus 2): 4.02

Compound: CCCn1cc(CN2CCCCC2)c2ccccc21
- pEC50 (Human alphaherpesvirus 3 [1]): < 4.00
- pEC50 (Human alphaherpesvirus 3 [2]): < 4.00
- CC50 [3]: > 100 µM
- pEC50 (Human betaherpesvirus 5 [4]): < 5.40
- MCC at 72 h [5]: > 100 µM
- pEC50 (Human betaherpesvirus 5 [6]): < 5.40
- pEC50 (Human alphaherpesvirus 1 [7]): < 4.00
- pEC50 (Human alphaherpesvirus 1 [8]): < 4.00
- pEC50 (Human alphaherpesvirus 2): < 4.00

Compound: Cn1cc(CCN(CCc2ccc(-c3ccccc3)cc2)C(=O)c2ccccc2)c2ccccc21
- pEC50 (Human alphaherpesvirus 3 [1]): 4.70
- pEC50 (Human alphaherpesvirus 3 [2]): 4.70
- MCC at 72 h [5]: > 100 µM

Compound: Nc1ccn(C[C@@H](CO)OCP(=O)(O)O)c(=O)n1 [CIDOFOVIR]
- MCC at 72 h [5]: > 250 µM
- pEC50 (Human alphaherpesvirus 1 [7]): 6.40
- pEC50 (Human alphaherpesvirus 2): 6.15

Compound: CCCn1cc(CN2CCCCC2)c2cc(NC(=O)c3ccccc3)ccc21
- pEC50 (Human alphaherpesvirus 3 [1]): < 4.70
- pEC50 (Human alphaherpesvirus 3 [2]): < 4.70
- CC50 [3]: 31 µM
- MCC at 72 h [5]: 100 µM
- pEC50 (Human betaherpesvirus 5 [6]): < 4.70
- pEC50 (Human alphaherpesvirus 1 [7]): < 4.00
- pEC50 (Human alphaherpesvirus 1 [8]): < 4.00
- pEC50 (Human alphaherpesvirus 2): < 4.00

Compound: Cn1cc(CCN(CCc2ccc(-c3ccccc3)cc2)C(=O)CCN2CCOCC2)c2ccccc21
- pEC50 (Human alphaherpesvirus 3 [1]): < 5.40
- pEC50 (Human alphaherpesvirus 3 [2]): < 5.40
- MCC at 72 h [5]: 20 µM

Compound: CC(=O)N(CCc1cn(C)c2ccccc12)c1cccc2ccccc12
- pEC50 (Human alphaherpesvirus 3 [1]): < 4.70
- pEC50 (Human alphaherpesvirus 3 [2]): < 4.70
- MCC at 72 h [5]: 100 µM

Compound: CC(=O)N(CCc1cn(C)c2ccccc12)Cc1cccc2ccccc12
- pEC50 (Human alphaherpesvirus 3 [1]): < 4.70
- pEC50 (Human alphaherpesvirus 3 [2]): < 4.70
- MCC at 72 h [5]: 100 µM

Compound: CCCn1cc(CNCCc2ccc(-c3ccccc3)cc2)c2ccccc21
- pEC50 (Human alphaherpesvirus 3 [1]): < 6.10
- pEC50 (Human alphaherpesvirus 3 [2]): < 6.10
- CC50 [3]: 1.7 µM
- MCC at 72 h [5]: 4 µM
- pEC50 (Human betaherpesvirus 5 [6]): < 6.80
- pEC50 (Human alphaherpesvirus 1 [7]): < 4.00
- pEC50 (Human alphaherpesvirus 1 [8]): < 4.00
- pEC50 (Human alphaherpesvirus 2): < 4.00

Compound: COC(=O)c1ccc(CNCCc2cn(Cc3ccc(-c4ccccc4)cc3)c3ccccc23)cc1
- pEC50 (Human alphaherpesvirus 3 [1]): < 5.40
- pEC50 (Human alphaherpesvirus 3 [9]): < 5.40
- CC50 [3]: 7.3 µM
- pEC50 (Human betaherpesvirus 5 [4]): < 5.40
- MCC at 72 h [5]: 20 µM
- pEC50 (Human betaherpesvirus 5 [6]): < 5.40
- pEC50 (Human alphaherpesvirus 1 [7]): < 4.00
- pEC50 (Human alphaherpesvirus 1 [8]): < 4.00
- pEC50 (Human alphaherpesvirus 2): < 4.00

Compound: Cn1cc(CCN(CCc2ccc(-c3ccccc3)cc2)C(=O)C2CCCCC2)c2ccccc21
- pEC50 (Human alphaherpesvirus 3 [1]): < 5.40
- pEC50 (Human alphaherpesvirus 3 [2]): < 5.40
- MCC at 72 h [5]: 20 µM

Compound: CCCn1cc(CNCCc2ccc(-c3ccccc3)cc2)c2cc(CNc3ccc(Cl)cc3)ccc21
- pEC50 (Human alphaherpesvirus 3 [1]): < 5.40
- pEC50 (Human alphaherpesvirus 3 [2]): < 5.40
- CC50 [3]: 9.7 µM
- MCC at 72 h [5]: 20 µM
- pEC50 (Human betaherpesvirus 5 [6]): < 5.40
- pEC50 (Human alphaherpesvirus 1 [7]): < 5.40
- pEC50 (Human alphaherpesvirus 1 [8]): < 5.40
- pEC50 (Human alphaherpesvirus 2): < 5.40

Compound: Cn1cc(CCN(CCc2ccc(-c3ccccc3)cc2)C(=O)OC(C)(C)C)c2ccccc21
- pEC50 (Human alphaherpesvirus 3 [1]): < 5.40
- pEC50 (Human alphaherpesvirus 3 [2]): < 5.40
- MCC at 72 h [5]: 20 µM

Compound: CC(=O)N(CCc1cn(C)c2ccccc12)Cc1ccc2ccccc2c1
- pEC50 (Human alphaherpesvirus 3 [1]): < 5.40
- pEC50 (Human alphaherpesvirus 3 [2]): < 5.40
- MCC at 72 h [5]: 20 µM

Compound: CC(=O)N(CCc1cn(C)c2ccccc12)Cc1ccc(-c2ccccc2)cc1
- pEC50 (Human alphaherpesvirus 3 [1]): < 4.70
- pEC50 (Human alphaherpesvirus 3 [2]): < 4.70
- MCC at 72 h [5]: 100 µM

Compound: Nc1nc(O)c2ncn(COC(CO)CO)c2n1 [GANCICLOVIR]
- MCC at 72 h [5]: > 100 µM

Compound: Cn1cc(CCNCc2ccc(Cl)cc2)c2ccccc21
- pEC50 (Human alphaherpesvirus 3 [1]): < 5.40
- pEC50 (Human alphaherpesvirus 3 [2]): < 5.40
- CC50 [3]: 22 µM
- pEC50 (Human betaherpesvirus 5 [4]): < 4.70
- MCC at 72 h [5]: 20 µM
- pEC50 (Human betaherpesvirus 5 [6]): < 4.70
- pEC50 (Human alphaherpesvirus 1 [7]): < 4.70
- pEC50 (Human alphaherpesvirus 1 [8]): < 4.70
- pEC50 (Human alphaherpesvirus 2): < 4.70

Compound: Cn1cc(CCNCCc2ccc(-c3ccccc3)cc2)c2ccccc21
- pEC50 (Human alphaherpesvirus 3 [1]): < 5.40
- CC50 [3]: 20 µM
- pEC50 (Human betaherpesvirus 5 [4]): < 5.40
- MCC at 72 h [5]: > 4 µM
- pEC50 (Human betaherpesvirus 5 [6]): < 5.40
- pEC50 (Human alphaherpesvirus 1 [7]): < 4.00
- pEC50 (Human alphaherpesvirus 1 [8]): < 4.00
- pEC50 (Human alphaherpesvirus 2): < 4.00

Compound: c1ccc(-c2ccc(Cn3cc(CN4CCCCC4)c4ccccc43)cc2)cc1
- pEC50 (Human alphaherpesvirus 3 [1]): < 5.40
- pEC50 (Human alphaherpesvirus 3 [2]): < 5.40
- CC50 [3]: 6.9 µM
- MCC at 72 h [5]: 20 µM
- pEC50 (Human betaherpesvirus 5 [6]): < 5.40
- pEC50 (Human alphaherpesvirus 1 [7]): < 4.70
- pEC50 (Human alphaherpesvirus 1 [8]): < 4.70
- pEC50 (Human alphaherpesvirus 2): < 4.70

Compound: Cn1cc(CCNc2ccc3ccccc3c2)c2ccccc21
- pEC50 (Human alphaherpesvirus 3 [1]): < 4.00
- pEC50 (Human alphaherpesvirus 3 [2]): < 4.00
- CC50 [3]: 41 µM
- pEC50 (Human betaherpesvirus 5 [4]): 4.12
- MCC at 72 h [5]: > 100 µM
- pEC50 (Human betaherpesvirus 5 [6]): 4.00
- pEC50 (Human alphaherpesvirus 1 [7]): < 4.00
- pEC50 (Human alphaherpesvirus 1 [8]): < 4.00
- pEC50 (Human alphaherpesvirus 2): < 4.00

Compound: CC(=O)N(CCc1cn(C)c2ccccc12)c1ccc2ccccc2c1
- pEC50 (Human alphaherpesvirus 3 [1]): < 5.40
- pEC50 (Human alphaherpesvirus 3 [2]): < 5.40
- MCC at 72 h [5]: 20 µM
